The structures appear in SMILES notation. Some results are limits rather than exact numbers.

Sequence of Methionine aminopeptidase 2 (Homo sapiens) (P50579 2-478 limits assumed): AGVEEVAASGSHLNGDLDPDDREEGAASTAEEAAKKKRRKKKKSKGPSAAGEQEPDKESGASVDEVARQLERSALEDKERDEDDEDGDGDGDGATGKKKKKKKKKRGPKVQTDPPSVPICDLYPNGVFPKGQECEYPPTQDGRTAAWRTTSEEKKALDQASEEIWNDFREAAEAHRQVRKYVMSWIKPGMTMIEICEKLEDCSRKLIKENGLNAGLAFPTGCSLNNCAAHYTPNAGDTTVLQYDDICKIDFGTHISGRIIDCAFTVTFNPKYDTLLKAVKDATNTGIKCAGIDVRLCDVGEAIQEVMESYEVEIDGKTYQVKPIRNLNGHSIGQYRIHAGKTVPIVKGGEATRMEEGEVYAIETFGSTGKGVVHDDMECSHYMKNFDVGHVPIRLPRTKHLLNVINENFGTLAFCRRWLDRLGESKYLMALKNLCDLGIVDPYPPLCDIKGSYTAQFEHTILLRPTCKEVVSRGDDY

One series has as its target Methionine aminopeptidase 2 (Homo sapiens) (UniProt P50579). In words: Inhibition of MetAP2 assessed as remaining enzyme activity at 200 nM after 8 hrs relative to untreated control.
Details: not given
In a few lines:
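MetAP2 at 20 nM final was incubated with compound at 200 nM final in 1% glycerol, 20 mM HEPES, 100 mM KCl, 0.1 mM CoSO4. Triplicate samples were taken at 1, 2, 4 and 8 h, and residual activity was read with Met-AMC substrate. Result is percent activity remaining at 8 h.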
On to `CO[C@H]1[C@@H]([C@@]2(C)O[C@@H]2CC=C(C)C)[C@]2(CC[C@H]1OC(=O)N[C@@H](C(=O)NCCC1CCCN1C)C(C)C)CO2` (stereo partly specified), for which the Activity is 4.5%.
The same measure, in the same setting: next, `CO[C@H]1[C@@H]([C@@]2(C)O[C@@H]2CC=C(C)C)[C@]2(CC[C@H]1OC(=O)NC(=O)CCl)CO2`: 4%.
With `CO[C@H]1[C@@H]([C@@]2(C)O[C@@H]2CC=C(C)C)[C@]2(CC[C@H]1OC(=O)N[C@@H](C(=O)NN1CCOCC1)C(C)C)CO2`, the Activity is 5.2%.
Regarding `CO[C@H]1[C@@H]([C@@]2(C)O[C@@H]2CC=C(C)C)[C@]2(CC[C@H]1OC(=O)N[C@@H](C(N)=O)C(C)C)CO2`, the Activity was determined as 2.8%.
For `CO[C@H]1[C@@H]([C@@]2(C)O[C@@H]2CC=C(C)C)[C@]2(CC[C@H]1OC(=O)N[C@@H](C(=O)NCCN1CCCC1)C(C)C)CO2`, the Activity is 2.6%.
Same read-out and setting: to `CO[C@H]1C([C@@]2(C)O[C@@H]2CC=C(C)C)[C@]2(CC[C@H]1OC(=O)NCCC[N+](C)(C)C)CO2` (single isomer, unassigned) belongs 5.4%.
Same read-out and setting: next, `CO[C@H]1C([C@@]2(C)O[C@@H]2CC=C(C)C)[C@]2(CC[C@H]1OC(=O)N[C@@H](C(=O)Nc1cccc(C(=O)O)c1)C(C)C)CO2` (single isomer, unassigned): 4.3%; `CO[C@H]1C([C@@]2(C)O[C@@H]2CC=C(C)C)[C@]2(CC[C@H]1OC(=O)NCc1ccc(C(=O)O)cc1)CO2` (single isomer, unassigned): 3.5%.
Regarding `CO[C@H]1C([C@@]2(C)O[C@@H]2CC=C(C)C)[C@]2(CC[C@H]1OC(=O)NC(C)(C)C(N)=O)CO2` (single isomer, unassigned), the Activity is 24%.
For `CO[C@H]1C([C@@]2(C)O[C@@H]2CC=C(C)C)[C@]2(CC[C@H]1OC(=O)NC1(C(N)=O)CCCC1)CO2` (single isomer, unassigned), the Activity came out at 13%.
Still for that read-out and setting: to `CO[C@H]1C([C@@]2(C)O[C@@H]2CC=C(C)C)[C@]2(CC[C@H]1OC(=O)NN1CCOCC1)CO2` (single isomer, unassigned) belongs 5.7%; to `CO[C@H]1C([C@@]2(C)O[C@@H]2CC=C(C)C)[C@]2(CC[C@H]1OC(=O)NCCC1CCC[N+]1(C)C)CO2` (single isomer, unassigned), 6.3%; to `CO[C@H]1C([C@@]2(C)O[C@@H]2CC=C(C)C)[C@]2(CC[C@H]1OC(=O)NCCN1CCCC1)CO2` (single isomer, unassigned), 3.5%.
Same read-out and setting: to `CO[C@H]1C([C@@]2(C)O[C@@H]2CC=C(C)C)[C@]2(CC[C@H]1OC(=O)NC(C)C)CO2` (single isomer, unassigned) belongs 3%; to `CO[C@H]1C([C@@]2(C)O[C@@H]2CC=C(C)C)[C@]2(CC[C@H]1OC(=O)NCCC1CCCN1C)CO2` (single isomer, unassigned), 5.4%; to `CO[C@H]1C([C@@]2(C)O[C@@H]2CC=C(C)C)[C@]2(CC[C@H]1OC(=O)N1CCC(C(=O)O)CC1)CO2` (single isomer, unassigned), 8.3%.

The test system of the next series is HUVEC. Put plainly: Antiproliferative activity against HUVEC after 72 hrs by MTT assay. The series is classed as cell-based. To be noted: Homo sapiens. In a few lines: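 HUVEC (passage 3-5) grown in endothelial growth medium at 37 C; 2000 cells/well seeded in triplicate. After attachment, fresh medium with compound for 72 h. MTT 0.25 mg/mL added for 2 h at 37 C, formazan dissolved in isopropanol, absorbance read at 570 nm. Value is concentration giving 50% growth inhibition.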
On the technique in general: Formazan colour is commonly taken as a measure of viable cells.
What is called IC50 is the point on the concentration scale where inhibition reaches its midpoint. High values mean weaker potency in that assay, low ones greater potency in that assay. For the molecule `COC(=O)[C@@H](NC(=O)O[C@@H]1CC[C@]2(CO2)[C@H]([C@@]2(C)O[C@@H]2CC=C(C)C)[C@@H]1OC)C(C)C`, the IC50 worked out at 0.018 nM.
Same read-out and setting: next, `CO[C@H]1[C@@H]([C@@]2(C)O[C@@H]2CC=C(C)C)[C@]2(CC[C@H]1OC(=O)N[C@@H](C(=O)NCCC1CCCN1C)C(C)C)CO2` (stereo partly specified): 0.6 nM; `CO[C@H]1[C@@H]([C@@]2(C)O[C@@H]2CC=C(C)C)[C@]2(CC[C@H]1OC(=O)NC(=O)CCl)CO2`: 0.25 nM; `CO[C@H]1[C@@H]([C@@]2(C)O[C@@H]2CC=C(C)C)[C@]2(CC[C@H]1OC(=O)N[C@@H](C(=O)NN1CCOCC1)C(C)C)CO2`: 1.7 nM.
Same read-out and setting: next, `CO[C@H]1[C@@H]([C@@]2(C)O[C@@H]2CC=C(C)C)[C@]2(CC[C@H]1OC(=O)N[C@@H](C(N)=O)C(C)C)CO2`: 0.095 nM; `CO[C@H]1[C@@H]([C@@]2(C)O[C@@H]2CC=C(C)C)[C@]2(CC[C@H]1OC(=O)N[C@@H](C(=O)NCCN1CCCC1)C(C)C)CO2`: 0.6 nM.
Still for that read-out and setting: next, `CO[C@H]1C([C@@]2(C)O[C@@H]2CC=C(C)C)[C@]2(CC[C@H]1OC(=O)NCCC[N+](C)(C)C)CO2` (single isomer, unassigned): more than 100 nM.
Take `CO[C@H]1C([C@@]2(C)O[C@@H]2CC=C(C)C)[C@]2(CC[C@H]1OC(=O)NC(C)(C)C)CO2` (single isomer, unassigned): the midpoint of inhibition, the IC50, lay at 1.1 nM.
`CO[C@H]1C([C@@]2(C)O[C@@H]2CC=C(C)C)[C@]2(CC[C@H]1OC(=O)N[C@@H](C(=O)Nc1cccc(C(=O)O)c1)C(C)C)CO2` (single isomer, unassigned): half-maximal inhibition (IC50) required 15 nM.
On the same count and under the same terms, next, `CO[C@H]1C([C@@]2(C)O[C@@H]2CC=C(C)C)[C@]2(CC[C@H]1OC(=O)NCc1ccc(C(=O)O)cc1)CO2` (single isomer, unassigned): 0.7 nM; `CO[C@H]1C([C@@]2(C)O[C@@H]2CC=C(C)C)[C@]2(CC[C@H]1OC(=O)NC(C)(C)C(N)=O)CO2` (single isomer, unassigned): 1.7 nM; `CO[C@H]1C([C@@]2(C)O[C@@H]2CC=C(C)C)[C@]2(CC[C@H]1OC(=O)NC1(C(N)=O)CCCC1)CO2` (single isomer, unassigned): 0.7 nM.
Molecule `CO[C@H]1C([C@@]2(C)O[C@@H]2CC=C(C)C)[C@]2(CC[C@H]1OC(=O)NN1CCOCC1)CO2` (single isomer, unassigned) showed an IC50 of 0.7 nM. In other words, the sub-nanomolar range.
The molecule `CO[C@H]1C([C@@]2(C)O[C@@H]2CC=C(C)C)[C@]2(CC[C@H]1OC(=O)NCCC1CCC[N+]1(C)C)CO2` (single isomer, unassigned) yielded a concentration for half-maximal inhibition (IC50) of more than 100 nM.
Still for that read-out and setting: next, `COC(=O)[C@H](NC(=O)O[C@@H]1CC[C@]2(CO2)C([C@@]2(C)O[C@@H]2CC=C(C)C)[C@@H]1OC)c1ccccc1` (single isomer, unassigned): 0.036 nM.
Same read-out and setting: to `CO[C@H]1C([C@@]2(C)O[C@@H]2CC=C(C)C)[C@]2(CC[C@H]1OC(=O)NCCN1CCCC1)CO2` (single isomer, unassigned) belongs 0.1 nM.
`CO[C@H]1C([C@@]2(C)O[C@@H]2CC=C(C)C)[C@]2(CC[C@H]1OC(=O)NC(C)C)CO2` (single isomer, unassigned) came in with an IC50 of 0.06 nM. Against the preceding molecule, the IC50 is about 1.7-fold lower.
`COC(=O)[C@H](NC(=O)O[C@@H]1CC[C@]2(CO2)C([C@@]2(C)O[C@@H]2CC=C(C)C)[C@@H]1OC)C(C)C` (single isomer, unassigned) gave an IC50 of 0.04 nM. This IC50 lies about 1.5-fold lower than the previous one.
`CO[C@H]1C([C@@]2(C)O[C@@H]2CC=C(C)C)[C@]2(CC[C@H]1OC(=O)NCCC1CCCN1C)CO2` (single isomer, unassigned) came in with an IC50 of 0.2 nM.
Regarding `COC(=O)[C@@H](CC(C)C)NC(=O)O[C@@H]1CC[C@]2(CO2)C([C@@]2(C)O[C@@H]2CC=C(C)C)[C@@H]1OC` (single isomer, unassigned), the 50% inhibitory concentration (IC50) amounted to 0.038 nM.
`CO[C@H]1C([C@@]2(C)O[C@@H]2CC=C(C)C)[C@]2(CC[C@H]1OC(=O)N1CCC(C(=O)O)CC1)CO2` (single isomer, unassigned) showed an IC50 of 1.3 nM.

Tested on in a further series: not listed separately
Put plainly: Antiproliferative activity against BAEC. It counts as functional, cell-based. The following applies: Bos taurus.
The molecule `COC(=O)[C@@H](NC(=O)O[C@@H]1CC[C@]2(CO2)[C@H]([C@@]2(C)O[C@@H]2CC=C(C)C)[C@@H]1OC)C(C)C` showed a 50% inhibitory concentration (IC50) of 0.017 nM.
For the molecule `CO[C@H]1[C@@H]([C@@]2(C)O[C@@H]2CC=C(C)C)[C@]2(CC[C@H]1OC(=O)N[C@@H](C(N)=O)C(C)C)CO2`, the half-maximal inhibitory concentration (IC50) worked out at 0.046 nM.
With `COC(=O)[C@H](NC(=O)O[C@@H]1CC[C@]2(CO2)C([C@@]2(C)O[C@@H]2CC=C(C)C)[C@@H]1OC)c1ccccc1` (single isomer, unassigned), the IC50 stood at 0.035 nM.
On to `COC(=O)[C@H](NC(=O)O[C@@H]1CC[C@]2(CO2)C([C@@]2(C)O[C@@H]2CC=C(C)C)[C@@H]1OC)C(C)C` (single isomer, unassigned), for which the IC50 was determined as 0.048 nM.
In turn, `COC(=O)[C@@H](CC(C)C)NC(=O)O[C@@H]1CC[C@]2(CO2)C([C@@]2(C)O[C@@H]2CC=C(C)C)[C@@H]1OC` (single isomer, unassigned) showed an IC50 of 0.118 nM.

Another series deals with Rattus norvegicus. In words: CNS toxicity in rat assessed as incidence of seizures at 6 mg/kg, iv qd for 14 days. To be noted: in vivo, 336 h.
`CO[C@H]1[C@@H]([C@@]2(C)O[C@@H]2CC=C(C)C)[C@]2(CC[C@H]1OC(=O)N[C@@H](C(N)=O)C(C)C)CO2`: the Activity entry was “Non-toxic”.
On to `COC(=O)[C@@H](CC(C)C)NC(=O)O[C@@H]1CC[C@]2(CO2)C([C@@]2(C)O[C@@H]2CC=C(C)C)[C@@H]1OC` (single isomer, unassigned), for which the Activity entry is given as “Toxic”.

For the next series, the system named is Rattus norvegicus. Put plainly: CNS toxicity in rat assessed as incidence of seizures at 60 mg/kg, iv qd for 14 days. The following applies: in vivo, 336 h.
As for `CO[C@H]1[C@@H]([C@@]2(C)O[C@@H]2CC=C(C)C)[C@]2(CC[C@H]1OC(=O)N[C@@H](C(N)=O)C(C)C)CO2`, the Activity result is given as “Non-toxic”.
With `COC(=O)[C@@H](CC(C)C)NC(=O)O[C@@H]1CC[C@]2(CO2)C([C@@]2(C)O[C@@H]2CC=C(C)C)[C@@H]1OC` (single isomer, unassigned), the Activity result is recorded as “Toxic”.

(Values after ChEMBL document CHEMBL1154718, “Carbamate analogues of fumagillin as potent, targeted inhibitors of methionine aminopeptidase-2” (J Med Chem, 2009).)
